Reference: ChEMBL document CHEMBL2163332 (J Med Chem, 2012)
pEC50, pIC50, pKi: −log10 of the molar value. Activity calls are given as the source filed them. No cut-off for these calls is given here.

Tests used:
[1] = Half life in mouse brain homogenates; assay type: ADME, tissue-based; conditions: brain homogenate
Summary of the method: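 Peptide incubated at 37 °C in twice-washed 15% mouse brain membrane homogenate, final protein 2.1 mg/mL in 50 mM Tris, pH 7.4. Aliquots centrifuged 13000g, 15 min, 4 °C, filtered 0.22 μm and analysed by C18 RP-HPLC (acetonitrile/water, 0.05% TFA). Half-life from pseudo-first-order disappearance kinetics; at least three experiments.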

Mu-type opioid receptor [2] = target: T1, Mu-type opioid receptor (Homo sapiens, UniProt P35372); test: Agonist activity at human FLAG-tagged mu opioid receptor expressed in HEK293 cells assessed as induction of ERK1/2 phosphorylation at 1 pM after 10 mins by Western blot analysis; assay type: functional, cell-based
T1 sequence (P35372 whole entry): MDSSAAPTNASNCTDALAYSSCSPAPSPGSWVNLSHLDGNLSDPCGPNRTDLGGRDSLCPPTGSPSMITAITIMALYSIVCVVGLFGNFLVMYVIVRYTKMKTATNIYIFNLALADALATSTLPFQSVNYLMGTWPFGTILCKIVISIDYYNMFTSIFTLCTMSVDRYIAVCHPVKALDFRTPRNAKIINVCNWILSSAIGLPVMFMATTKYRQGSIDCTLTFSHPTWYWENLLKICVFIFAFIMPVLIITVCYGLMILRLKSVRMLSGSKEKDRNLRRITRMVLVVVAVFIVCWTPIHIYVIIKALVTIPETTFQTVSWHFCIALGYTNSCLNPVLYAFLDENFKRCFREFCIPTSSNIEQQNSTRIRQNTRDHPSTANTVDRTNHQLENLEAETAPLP
Summary of the method: (§1)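 Stable HEK293 line with FLAG-tagged MOR, in 12-well plates and serum-starved 16 h, then exposed to peptide at various concentrations for 10 min at 37 °C. Lysis in RIPA with 10 μM PMSF and phosphatase inhibitors. 20 μg protein run on 10% SDS-PAGE, blotted to PVDF and probed for phospho-ERK1/2 (Thr202/Tyr204) and total ERK1/2 (1:1000), ECL detection; at least three independent experiments.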

Mu-type opioid receptor [3] = target: T1, Mu-type opioid receptor; test: Agonist activity at mu opioid receptor expressed in HEK293 cells assessed as inhibition of forskolin-induced cAMP accumulation after 30 mins by liquid scintillation counter relative to control; assay type: functional, cell-based
Summary of the method: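 MOR-expressing HEK293 cells seeded at 80% confluence the day before, washed with serum-free medium, preincubated 10 min at 37 °C with 1 mM IBMX, then peptide (5 × 10−11 to 5 × 10−5 M) with 50 μM forskolin added for 30 min at 37 °C. Lysis in 0.2 N HCl, neutralisation, cAMP measured by competition with [3H]cAMP for PKA (≥2 h, 4 °C) and charcoal separation; scintillation counting.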

Mu-type opioid receptor [4] = target: T1, Mu-type opioid receptor; test: Agonist activity at mu opioid receptor expressed in HEK293 cells assessed as inhibition of forskolin-induced cAMP accumulation after 30 mins by liquid scintillation counter; assay type: functional, cell-based
Mu-type opioid receptor [5] = target: Mu-type opioid receptor (Cavia porcellus, UniProt P97266); test: Agonist activity at mu opioid receptor in guinea pig ileum assessed as inhibition of electrically-stimulated muscle contraction; assay type: functional, tissue-based
Sequence of Mu-type opioid receptor (Cavia porcellus, UniProt P97266) (P97266 whole entry): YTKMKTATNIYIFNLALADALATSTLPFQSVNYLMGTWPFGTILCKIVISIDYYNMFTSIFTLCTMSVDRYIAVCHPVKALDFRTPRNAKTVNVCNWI

Mu-type opioid receptor [6] = target: T1, Mu-type opioid receptor; test: Agonist activity at human FLAG-tagged mu opioid receptor expressed in HEK293 cells assessed as induction of ERK1/2 phosphorylation after 10 mins by Western blot analysis; assay type: functional, cell-based; summary of the method: as §1
Mus musculus [7] = test: Antinociceptive activity in naloxone treated Kunming mouse assessed as inhibition of heat-induced tail flick at 20 nmol/kg, icv after 10 mins post naloxone treatment; assay type: functional, organism-based
Summary of the method: (§2)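 Male Kunming mice (18−22 g), peptide or saline given icv; tail immersed in 50 ± 0.2 °C water and withdrawal latency recorded; only mice with baseline latency about 3−5 s used. Readings at 5, 10, 15, 20, 30, 40, 50 and 60 min post-injection; 10−15 mice per group. Naloxone 2 mg/kg ip 10 min before icv dosing for antagonism. ED50 with 95% confidence limits by graded dose−response.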

[8] = Selectivity ratio of Ki for Myc-tagged delta opioid receptor to Ki for FLAG-tagged mu opioid receptor
Mus musculus [9] = test: Antinociceptive activity in Kunming mouse assessed as inhibition of heat-induced tail flick at 0.67 to 20 nmol/kg, icv; assay type: functional, organism-based; conditions: TDE = time-dependent effect; summary of the method: as §2
Mu-type opioid receptor [10] = target: T1, Mu-type opioid receptor; test: Agonist activity at human FLAG-tagged mu opioid receptor expressed in HEK293 cells assessed as induction of ERK1/2 phosphorylation at 10 nM after 10 mins by Western blot analysis; assay type: functional, cell-based; summary of the method: as §1
Mus musculus [11] = test: Antinociceptive activity in icv dosed Kunming mouse assessed as inhibition of heat-induced tail flick after 5 to 60 mins; assay type: functional; conditions: for ED50: central; summary of the method: as §2
Mu-type opioid receptor [12] = target: T1, Mu-type opioid receptor; test: Displacement of [3H]DAMGO from FLAG-tagged mu opioid receptor expressed in HEK293 cells after 60 mins by liquid scintillation counter; assay type: cell-based
[13] = target: Delta-type opioid receptor (Homo sapiens, UniProt P41143); test: Displacement of [3H]DPDPE from Myc-tagged delta opioid receptor expressed in HEK293 cells after 60 mins by liquid scintillation counter; assay type: cell-based
Sequence of Delta-type opioid receptor (Homo sapiens, UniProt P41143) (P41143 whole entry): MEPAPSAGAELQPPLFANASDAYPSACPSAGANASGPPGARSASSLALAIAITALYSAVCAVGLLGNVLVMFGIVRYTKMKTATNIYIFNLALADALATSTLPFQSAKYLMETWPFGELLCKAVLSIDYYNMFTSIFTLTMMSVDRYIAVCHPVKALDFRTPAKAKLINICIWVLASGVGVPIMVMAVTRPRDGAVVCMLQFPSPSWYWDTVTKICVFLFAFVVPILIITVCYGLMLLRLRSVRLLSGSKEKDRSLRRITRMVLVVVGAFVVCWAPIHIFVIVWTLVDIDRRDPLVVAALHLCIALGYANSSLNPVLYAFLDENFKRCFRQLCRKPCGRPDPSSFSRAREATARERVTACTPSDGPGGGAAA

[14] = target: Delta-type opioid receptor (Mus musculus) (UniProt P32300); test: Agonist activity at delta opioid receptor in Kunming mouse vas deferens assessed as inhibition of electrically-stimulated muscle contraction in presence of delta opioid receptor antagonist naltrindole; assay type: functional, tissue-based
Sequence of Delta-type opioid receptor (Mus musculus) (P32300 whole entry): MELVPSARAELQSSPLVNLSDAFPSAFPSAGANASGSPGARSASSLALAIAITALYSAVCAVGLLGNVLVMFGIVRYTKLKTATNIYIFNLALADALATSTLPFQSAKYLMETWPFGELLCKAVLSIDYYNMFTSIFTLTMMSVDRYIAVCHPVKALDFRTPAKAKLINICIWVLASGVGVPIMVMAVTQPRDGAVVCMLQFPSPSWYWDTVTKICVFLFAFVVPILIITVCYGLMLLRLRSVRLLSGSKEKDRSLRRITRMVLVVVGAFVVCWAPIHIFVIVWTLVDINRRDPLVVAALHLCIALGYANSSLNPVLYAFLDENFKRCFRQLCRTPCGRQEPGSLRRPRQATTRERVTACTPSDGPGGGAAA

[15] = target: Delta-type opioid receptor (Mus musculus, UniProt P32300); test: Agonist activity at delta opioid receptor in Kunming mouse vas deferens assessed as inhibition of electrically-stimulated muscle contraction; assay type: functional, tissue-based
Sequence of Delta-type opioid receptor (Mus musculus, UniProt P32300) (P32300 whole entry): as above

Row | Structure (SMILES) | half-life [1] [h] | Activity (Mu-type opioid receptor [2]) | Emax (Mu-type opioid receptor [3]) [%] | pEC50 (Mu-type opioid receptor [4]) | inhibition (Mu-type opioid receptor [4]) | pIC50 (Mu-type opioid receptor [5]) | Activity (Mu-type opioid receptor [6]) | inhibition (Mus musculus [7]) | Ratio Ki [8] | inhibition (Mus musculus [9]) | Activity (Mu-type opioid receptor [10]) | inhibition (Mus musculus [11]) | ED50 (Mus musculus [11]) [µmol/kg] | pKi (Mu-type opioid receptor [12]) | pKi [13] | inhibition [14] | pIC50 [15]
1 | C=C(C(N)=O)[C@@H](NC(=O)[C@H](Cc1c[nH]c2ccccc12)NC(=O)[C@@H]1CCCN1C(=O)[C@@H](N)Cc1ccc(O)cc1)c1ccco1 | 1.43 | Active | 97.1 | 10.48 | Dose-dependent effect | 8.53 | Dose-dependent effect | inactive | 226000 | tde | Active | Dose-dependent effect | 0.00142 | 9.66 | 4.30 | inactive | 7.80
2 | C=C(C(N)=O)[C@@H](NC(=O)[C@H](Cc1c[nH]c2ccccc12)NC(=O)[C@@H]1CCCN1C(=O)[C@@H](N)Cc1ccc(O)cc1)c1ccc(Cl)cc1 | – | – | 85.6 | 7.92 | Dose-dependent effect | 7.82 | – | – | 1520 | – | – | Dose-dependent effect | – | 8.15 | 4.97 | inactive | 7.44
3 | NC(=O)[C@H](Cc1ccccc1)NC(=O)[C@H](Cc1c[nH]c2ccccc12)NC(=O)[C@@H]1CCCN1C(=O)[C@@H](N)Cc1ccc(O)cc1 | – | – | – | – | – | – | – | – | – | – | – | – | – | – | – | inactive | –
4 | C=C(C(N)=O)[C@@H](NC(=O)C(=C)[C@@H](NC(=O)[C@@H]1CCCN1C(=O)[C@@H](N)Cc1ccc(O)cc1)c1ccccc1)c1ccccc1 | – | – | 60.3 | 7.35 | Dose-dependent effect | 7.42 | – | – | 699 | – | – | Dose-dependent effect | – | 7.80 | 4.96 | inactive | 6.78
5 | C=C(C(N)=O)[C@@H](NC(=O)[C@H](Cc1c[nH]c2ccccc12)NC(=O)[C@@H]1CCCN1C(=O)[C@@H](N)Cc1ccc(O)cc1)c1ccc(F)cc1 | – | – | 81.5 | 8.13 | Dose-dependent effect | 7.50 | – | – | 1240 | – | – | Dose-dependent effect | – | 7.86 | 4.77 | inactive | 6.89
6 | C=C(C(N)=O)[C@@H](NC(=O)[C@H](Cc1c[nH]c2ccccc12)NC(=O)[C@@H]1CCCN1C(=O)[C@@H](N)Cc1ccc(O)cc1)c1ccc(OC)cc1 | – | – | 85.6 | 7.96 | Dose-dependent effect | 7.07 | – | – | 2110 | – | – | – | – | 8.32 | 4.99 | inactive | 6.52
7 | C=C(C(N)=O)[C@@H](NC(=O)[C@H](Cc1c[nH]c2ccccc12)NC(=O)[C@@H]1CCCN1C(=O)[C@@H](N)Cc1ccc(O)cc1)c1ccoc1 | 1.47 | Active | 98.7 | 10.47 | Dose-dependent effect | 8.40 | Dose-dependent effect | inactive | 186000 | tde | Active | Dose-dependent effect | 0.00155 | 9.56 | 4.29 | inactive | 7.99
8 | C=C(C(N)=O)[C@@H](NC(=O)[C@H](Cc1c[nH]c2ccccc12)NC(=O)[C@@H]1CCCN1C(=O)[C@@H](N)Cc1ccc(O)cc1)c1cccc2ccccc12 | – | – | 71 | 7.14 | Dose-dependent effect | 7.47 | – | – | 3260 | – | – | – | – | 7.59 | 4.07 | inactive | 7.07
9 | NC(=O)[C@H](Cc1ccccc1)NC(=O)[C@H](Cc1ccccc1)NC(=O)[C@@H]1CCCN1C(=O)[C@@H](N)Cc1ccc(O)cc1 | – | – | 82.8 | – | – | – | – | – | – | – | – | – | – | – | – | inactive | –
10 | C=C(C(N)=O)[C@@H](NC(=O)[C@H](Cc1c[nH]c2ccccc12)NC(=O)[C@@H]1CCCN1C(=O)[C@@H](N)Cc1ccc(O)cc1)c1cccc(Cl)c1 | 1.5 | – | 92.5 | 9.14 | Dose-dependent effect | 8.12 | – | inactive | 1670 | tde | – | Dose-dependent effect | 0.00928 | 8.46 | 5.24 | inactive | 7.16
11 | C=C(C(N)=O)[C@@H](NC(=O)[C@H](Cc1c[nH]c2ccccc12)NC(=O)[C@@H]1CCCN1C(=O)[C@@H](N)Cc1ccc(O)cc1)c1ccc2ccccc2c1 | – | – | 67.5 | 7.15 | Dose-dependent effect | 7.74 | – | – | 3100 | – | – | – | – | 7.56 | 4.07 | inactive | 6.85
12 | C=C(C(N)=O)[C@@H](NC(=O)[C@H](Cc1c[nH]c2ccccc12)NC(=O)[C@@H]1CCCN1C(=O)[C@@H](N)Cc1ccc(O)cc1)c1ccccc1Cl | – | – | 82.6 | 9.08 | Dose-dependent effect | 7.78 | – | – | 2720 | – | – | – | – | 8.26 | 4.83 | inactive | 6.44
13 | C=C(C(N)=O)[C@@H](NC(=O)[C@H](Cc1c[nH]c2ccccc12)NC(=O)[C@@H]1CCCN1C(=O)[C@@H](N)Cc1ccc(O)cc1)c1ccccc1 | 1.04 | Active | 97.9 | 9.80 | Dose-dependent effect | 8.17 | Dose-dependent effect | inactive | 105000 | tde | Active | Dose-dependent effect | 0.00233 | 9.27 | 4.25 | inactive | 8.12
14 | C=C(C(N)=O)[C@@H](NC(=O)[C@H](Cc1c[nH]c2ccccc12)NC(=O)[C@@H]1CCCN1C(=O)[C@@H](N)Cc1ccc(O)cc1)c1ccc2c(c1)OCO2 | – | – | 83.9 | 7.97 | Dose-dependent effect | 7.84 | – | – | 2420 | – | – | – | – | 8.11 | 4.73 | inactive | 6.36
15 | C=C(C(=O)N[C@@H](Cc1ccccc1)C(N)=O)[C@@H](NC(=O)[C@@H]1CCCN1C(=O)[C@@H](N)Cc1ccc(O)cc1)c1ccccc1 | – | – | 70.8 | 7.44 | Dose-dependent effect | 7.68 | – | – | 576 | – | – | Dose-dependent effect | – | 6.99 | 4.23 | inactive | < 5.00
